# According to ChEMBL document CHEMBL4411315, “Discovery of Novel Dual Histone Deacetylase and Mammalian Target of Rapamycin Target Inhibitors as a Promising Strategy for Cancer Therapy” (J Med Chem, 2019):
# The source made the active and inactive calls. No cut-off for these calls is given here.
# Experiments:
# [1] = tested on: MV4-11; assay: Induction of apoptosis in human MV4-11 cells assessed as early apoptotic cells at 320 nM after 48 hrs by Annexin V-FITC/propidium iodide staining-based flow cytometric analysis (reference value: 10.7%); format: functional
# [2] = Toxicity against NOD/SCID mouse xenografted with human MM1S cells assessed as effect on body weight at 10 mg/kg, iv administered every 2 days for 5 days; format: organism-based; settings: in vivo
# Method in brief: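 Female NOD/SCID mice, 5-6 weeks old, received 10^7 MM1S cells in 100 μL serum-free RPMI 1640 s.c. into the right flank. At 100-200 mm3 tumours they were randomised, 6 mice per group. Tumours were measured by caliper every 2 days. At the end, tumours were excised and weighed. Survivors are reported per group.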
# [3] = tested on: MM1.S; assay: Induction of apoptosis in human MM1S cells assessed as necrotic cells at 160 nM after 48 hrs by Annexin V-FITC/propidium iodide staining-based flow cytometric analysis (reference value: 0.32%); format: functional
# [4] = tested on: MM1.S; assay: Cell cycle arrest in human MM1S cells assessed as accumulation at G0/G1 phase at 10 nM after 24 hrs by propidium iodide/RNase staining-based FACS analysis (reference value: 49.22%); format: functional
# [5] = tested on: MV4-11; assay: Induction of apoptosis in human MV4-11 cells assessed as necrotic cells at 160 nM after 48 hrs by Annexin V-FITC/propidium iodide staining-based flow cytometric analysis (reference value: 0.17%); format: functional
# [6] = tested on: MM1.S; assay: Cell cycle arrest in human MM1S cells assessed as accumulation at S phase at 10 nM after 24 hrs by propidium iodide/RNase staining-based FACS analysis (reference value: 24.49%); format: functional
# [7] = target: Protein deacetylase HDAC6 (Homo sapiens) (UniProt Q9UBN7); assay: Inhibition of HDAC6 in human MV4-11 cells assessed as increase in alpha-tubulin acetylation after 6 hrs by Western blot analysis; format: cell-based
# Method in brief: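 MV4-11 cells treated 6 h at 0.01, 0.1 or 1 μM. Whole-cell protein extracted in RIPA buffer and quantified by BCA. 30 μg protein run on SDS-PAGE and transferred to PVDF. Blocked 1 h in 5% milk, primary antibody overnight at 4 °C, HRP secondary 1 h, ECL detection. Acetyl-histone H3 and acetyl-α-tubulin probed, with GAPDH as loading control.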
# [8] = tested on: MV4-11; assay: Cell cycle arrest in human MV4-11 cells assessed as accumulation at G0/G1 phase at 1.25 nM after 24 hrs by propidium iodide/RNase staining-based FACS analysis (reference value: 44.79%); format: functional
# [9] = tested on: MM1.S; assay: Induction of apoptosis in human MM1S cells assessed as necrotic cells at 20 nM after 48 hrs by Annexin V-FITC/propidium iodide staining-based flow cytometric analysis (reference value: 0.32%); format: functional
# [10] = tested on: MV4-11; assay: Induction of apoptosis in human MV4-11 cells assessed as late apoptotic cells at 20 nM after 48 hrs by Annexin V-FITC/propidium iodide staining-based flow cytometric analysis (reference value: 5.03%); format: functional
# [11] = tested on: MV4-11; assay: Cell cycle arrest in human MV4-11 cells assessed as accumulation at G0/G1 phase at 2.5 nM after 24 hrs by propidium iodide/RNase staining-based FACS analysis (reference value: 44.79%); format: functional
# [12] = tested on: MV4-11; assay: Cell cycle arrest in human MV4-11 cells assessed as accumulation at G0/G1 phase at 5 nM after 24 hrs by propidium iodide/RNase staining-based FACS analysis (reference value: 44.79%); format: functional
# [13] = tested on: MV4-11; assay: Induction of apoptosis in human MV4-11 cells assessed as viable cells at 160 nM after 48 hrs by Annexin V-FITC/propidium iodide staining-based flow cytometric analysis (reference value: 84.1%); format: functional; settings: MV4-11, 48 h, read-out: Activity
# [14] = tested on: MM1.S; assay: Cell cycle arrest in human MM1S cells assessed as accumulation at S phase at 2.5 nM after 24 hrs by propidium iodide/RNase staining-based FACS analysis (reference value: 24.49%); format: functional
# [15] = target: T1, Serine/threonine-protein kinase mTOR (Homo sapiens, UniProt P42345); assay: Inhibition of mTOR in human MV4-11 cells assessed as decrease in p70S6K phosphorylation at Thr 389 residues at 0.01 to 10 uM after 24 hrs by Western blot analysis; format: cell-based
# Method in brief: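 Treatment of MV4-11 cells lasted 24 h at 0.01, 0.1, 1 and 10 μM. Lysis in RIPA buffer and BCA quantitation, then 30 μg protein by SDS-PAGE, PVDF transfer, 5% milk block, primary antibody overnight at 4 °C, HRP secondary 1 h and ECL detection. p-p70S6K (T389), p-4EBP1 (S65), p-Akt (S473) and p-ERK were probed.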
# [16] = tested on: MV4-11; assay: Antitumor activity against human MV4-11 cells xenografted in NOD/SCID mouse assessed as tumor growth inhibition at 10 mg/kg, iv administered every 2 days for 6 days and measured every 2 days post last dose by caliper method relative to control; format: functional; settings: MV4-11, iv, read-out: TGI
# Method in brief: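 Female NOD/SCID mice aged 5-6 weeks received 10^7 MV4-11 cells in 100 μL serum-free IMDM s.c. into the right flank. At 100-200 mm3 the mice were randomized, 6 per group. Dosing was i.v. at 10 mg/kg every 2 days, in saline with 2.5% DMSO and 10% cyclodextrin at pH 9. Tumours were measured by caliper every 2 days, with volume = length × width² × 0.5, and were weighed at sacrifice.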
# [17] = target: T1, Serine/threonine-protein kinase mTOR; assay: Inhibition of recombinant N-terminal FLAG-tagged human mTOR (1362 to end residues) using ULight-4E-BP1 (Thr37/46) peptide as substrate after 1 hr by fluorescence assay
# Method in brief: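 mTOR enzyme, ATP, compound and ULight-4E-BP1 (Thr37/46) peptide in kinase buffer were incubated 1 h at room temperature. EDTA quench plus Eu-anti-phospho-4E-BP1 antibody was added and equilibrated 1 h. TR-FRET was read at excitation 320 or 340 nm and emission 665 nm. Curves were fitted, and values are means of at least two experiments.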
# [18] = tested on: MM1.S; assay: Cell cycle arrest in human MM1S cells assessed as accumulation at S phase at 5 nM after 24 hrs by propidium iodide/RNase staining-based FACS analysis (reference value: 24.49%); format: functional
# [19] = tested on: MV4-11; assay: Cell cycle arrest in human MV4-11 cells assessed as accumulation at G2/M phase at 5 nM after 24 hrs by propidium iodide/RNase staining-based FACS analysis (reference value: 18.79%); format: functional
# [20] = tested on: MV4-11; assay: Induction of apoptosis in human MV4-11 cells assessed as late apoptotic cells at 320 nM after 48 hrs by Annexin V-FITC/propidium iodide staining-based flow cytometric analysis (reference value: 5.03%); format: functional
# [21] = tested on: MV4-11; assay: Induction of apoptosis in human MV4-11 cells assessed as viable cells at 80 nM after 48 hrs by Annexin V-FITC/propidium iodide staining-based flow cytometric analysis (reference value: 84.1%); format: functional; settings: MV4-11, 48 h, read-out: Activity
# [22] = tested on: Raji; assay: Antiproliferative activity against human Raji cells after 72 hrs by MTT assay; format: functional, cell-based
# Method in brief: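 Log-phase cells were plated at 10000-15000 per well and exposed to serial concentrations after 24 h for 72 h. Read-out was MTT for 1-3 h, then 20% SDS overnight and absorbance at 570 nm. IC50 was calculated from growth versus untreated control, as mean ± SEM of at least three independent experiments.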
# Protein deacetylase HDAC6 (Homo sapiens), sequence (Q9UBN7 whole entry): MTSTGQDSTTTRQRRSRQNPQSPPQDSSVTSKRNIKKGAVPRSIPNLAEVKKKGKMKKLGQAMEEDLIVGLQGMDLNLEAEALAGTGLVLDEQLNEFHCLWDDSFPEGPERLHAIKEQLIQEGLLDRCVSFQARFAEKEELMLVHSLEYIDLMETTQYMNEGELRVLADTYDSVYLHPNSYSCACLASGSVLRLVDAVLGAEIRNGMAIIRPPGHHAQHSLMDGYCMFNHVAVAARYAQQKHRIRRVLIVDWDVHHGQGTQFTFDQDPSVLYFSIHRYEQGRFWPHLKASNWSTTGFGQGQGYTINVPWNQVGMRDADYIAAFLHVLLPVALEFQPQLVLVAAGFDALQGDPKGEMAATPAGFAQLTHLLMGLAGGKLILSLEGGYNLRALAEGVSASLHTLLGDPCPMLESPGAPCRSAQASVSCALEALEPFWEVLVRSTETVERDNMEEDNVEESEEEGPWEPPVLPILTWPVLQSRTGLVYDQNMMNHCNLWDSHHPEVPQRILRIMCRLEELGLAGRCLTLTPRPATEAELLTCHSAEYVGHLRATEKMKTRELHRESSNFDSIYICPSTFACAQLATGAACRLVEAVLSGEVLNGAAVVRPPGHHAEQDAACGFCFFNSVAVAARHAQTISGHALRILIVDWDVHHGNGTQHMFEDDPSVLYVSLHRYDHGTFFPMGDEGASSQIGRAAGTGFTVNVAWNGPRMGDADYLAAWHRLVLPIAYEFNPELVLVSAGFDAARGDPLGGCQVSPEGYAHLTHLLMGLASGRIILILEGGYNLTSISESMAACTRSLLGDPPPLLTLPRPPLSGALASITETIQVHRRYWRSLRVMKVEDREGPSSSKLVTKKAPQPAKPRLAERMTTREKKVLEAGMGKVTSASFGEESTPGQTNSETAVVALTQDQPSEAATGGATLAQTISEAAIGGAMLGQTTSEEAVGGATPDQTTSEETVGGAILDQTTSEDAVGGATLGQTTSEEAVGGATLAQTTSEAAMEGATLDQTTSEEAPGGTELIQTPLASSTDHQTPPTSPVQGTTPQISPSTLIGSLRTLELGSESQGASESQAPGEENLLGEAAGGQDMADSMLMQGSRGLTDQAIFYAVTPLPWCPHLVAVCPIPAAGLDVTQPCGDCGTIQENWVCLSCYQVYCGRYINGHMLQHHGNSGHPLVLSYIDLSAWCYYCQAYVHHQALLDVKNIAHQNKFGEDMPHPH
compound,measurement,setting,value
C[C@@H]1CN(C(=O)Nc2ccc(-c3nc(N4CCOCC4)c4cnn(CCCCCCC(=O)NO)c4n3)cc2)CCO1,Activity,[1],27.5%
same,Activity,[2],Non-Toxic
same,Activity,[3],3.39%
same,Activity,[4],66.96%
same,Activity,[5],1.13%
same,Activity,[6],12.6%
same,inhibition,[7],Dose-dependent effect
same,Activity,[8],46.85%
same,Activity,[9],1.05%
same,Activity,[10],38.4%
same,Activity,[11],48.03%
same,Activity,[12],64.69%
same,viability at 0.16 µM,[13],2.29%
same,Activity,[14],21.59%
same,inhibition,[15],Active
same,inhibition in vivo at 10 mg/kg,[16],53.1%
same,IC50,[17],1.2 nM
same,Activity,[18],17.65%
same,Activity,[19],13.99%
same,Activity,[20],68.3%
same,viability at 0.08 µM,[21],4.09%
same,IC50,[22],1.9 nM
